Assay results taken from ChEMBL document CHEMBL1122242, “Phenylenebis(oxy)bis[2,2-dimethylpentanoic acid]s: agents that elevate high-density lipoproteins” (1983).
Where “and” joins values, the source holds several entries; their conditions need not be identical. Identical values can stand only once.

Key:
Format in all cases: functional
Rattus norvegicus [1] = species on record: Rattus norvegicus; assay: Hypolipidemic effects(liver weight) in male rats
Procedure, shortened: (§1)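 Male rats, 10 per group, fed 7 days on chow with 10% fat (5.5% added peanut oil), 1.5% cholesterol and 0.1% cholic acid. Oral gavage on days 4-7 in 4% acacia, usually 50 mg/kg daily. Fasted overnight, killed day 8, atrial blood into EDTA. Plasma cholesterol, TG and HDL cholesterol (after MnCl2/heparin precipitation) by Autoanalyzer. % change vs controls, Student's t test.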

Rattus norvegicus [2] = species on record: Rattus norvegicus; assay: Hypolipidemic effects (low-density lipoprotein (LDL) cholesterol) in male rats; procedure, shortened: as §1
Rattus norvegicus [3] = species on record: Rattus norvegicus; assay: Hypolipidemic effects(plasma TG) in male rats; procedure, shortened: as §1
Rattus norvegicus [4] = species on record: Rattus norvegicus; assay: Hypolipidemic effects(plasma cholesterol) in male rats; procedure, shortened: as §1
Rattus norvegicus [5] = assay: Hypolipidemic effects (high-density lipoprotein (HDL) cholesterol) in male rats;Compound was screening orally at 50 mg/Kg; procedure, shortened: as §1
Rattus norvegicus [6] = assay: Hypolipidemic effects(liver weight) in male rats at 12.50 mg/kg; settings: dose 12.5 mg/kg
Procedure, shortened: (§2)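 Head-to-head oral dosing at 12.5, 25 and 50 mg/kg daily […] in male rats kept on a high lipid diet, alongside gemfibrozil reference. Plasma lipid fractions and liver weight expressed as % change vs controls.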

Rattus norvegicus [7] = assay: Hypolipidemic effects(liver weight) in male rats at 25 mg/kg; procedure, shortened: as §2
Rattus norvegicus [8] = assay: Hypolipidemic effects(plasma TG) in male rats at 12.50 mg/kg; settings: dose 12.5 mg/kg; procedure, shortened: as §2
Rattus norvegicus [9] = assay: Hypolipidemic effects(plasma TG) in male rats;Compound was screening orally at 50 mg/Kg; procedure, shortened: as §1
Rattus norvegicus [10] = assay: Hypolipidemic effects(plasma cholesterol) in male rats at 12.50 mg/kg; settings: dose 12.5 mg/kg; procedure, shortened: as §2
Rattus norvegicus [11] = assay: Hypolipidemic effects as the ratio of (HDL/LDL) in male rats at dose 12.5 mg/kg.
Procedure, shortened: (§3)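 Male rats on a high lipid diet, dosed orally […] at 12.5, 25 or 50 mg/kg, with gemfibrozil reference. HDL/LDL (VLDL included) ratio from densitometry of polyacrylamide gel electrophoresis patterns of plasma. Expressed as % change vs controls.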

Rattus norvegicus [12] = assay: Hypolipidemic effects as the ratio of (HDL/LDL) in male rats at dose 25 mg/kg.; procedure, shortened: as §3
Rattus norvegicus [13] = assay: Hypolipidemic effects as the ratio of (HDL/LDL) in male rats at dose 50 mg/kg.; procedure, shortened: as §3
Rattus norvegicus [14] = assay: Hypolipidemic effects (Low-density lipoprotein (LDL) cholesterol) in male rats at 12.50 mg/kg; settings: dose 12.5 mg/kg; procedure, shortened: as §2
Rattus norvegicus [15] = assay: Hypolipidemic effects (high-density lipoprotein (HDL) cholesterol) in male rats; Compound was screening orally at 50 mg/Kg; procedure, shortened: as §1
Rattus norvegicus [16] = assay: Hypolipidemic effects (high-density lipoprotein (HDL) cholesterol) in male rats at 12.50 mg/kg; settings: dose 12.5 mg/kg; procedure, shortened: as §2
Rattus norvegicus [17] = assay: Hypolipidemic effects (high-density lipoprotein (HDL) cholesterol) in male rats at 25 mg/kg; procedure, shortened: as §2
Rattus norvegicus [18] = assay: Hypolipidemic effects(plasma cholesterol) in male rats at 25 mg/kg; procedure, shortened: as §2
Rattus norvegicus [19] = assay: Hypolipidemic effects(plasma cholesterol) in male rats;Compound was screening orally at 50 mg/Kg; procedure, shortened: as §1
Rattus norvegicus [20] = assay: Hypolipidemic effects(plasma TG) in male rats at 25 mg/kg; procedure, shortened: as §2
Rattus norvegicus [21] = assay: Hypolipidemic effects (Low-density lipoprotein (LDL) cholesterol) in male rats at 25 mg/kg; procedure, shortened: as §2
Rattus norvegicus [22] = assay: Hypolipidemic effects (high-density lipoprotein (HDL) cholesterol) in male rats at 50 mg/kg; Compound was screening orally at 50 mg/Kg; procedure, shortened: as §1
Rattus norvegicus [23] = assay: Hypolipidemic effects(liver weight) in male rats at 50 mg/kg; procedure, shortened: as §2
Rattus norvegicus [24] = assay: Hypolipidemic effects(plasma TG) in male rats at 50 mg/kg; procedure, shortened: as §2
Rattus norvegicus [25] = assay: Hypolipidemic effects (Low-density lipoprotein (LDL) cholesterol) in male rats at 50 mg/kg; Compound was screening orally at 50 mg/Kg; procedure, shortened: as §1
Rattus norvegicus [26] = assay: Hypolipidemic effects(plasma cholesterol) in male rats at 50 mg/kg; procedure, shortened: as §2
Rattus norvegicus [27] = assay: Hypolipidemic effects (high-density lipoprotein (HDL) cholesterol) in male rats at 50 mg/kg orally; settings: route oral; procedure, shortened: as §2
Rattus norvegicus [28] = assay: Hypolipidemic effects (high-density lipoprotein (HDL) cholesterol) in male rats at 50 mg/kg; procedure, shortened: as §2
Rattus norvegicus [29] = assay: Hypolipidemic effects (Low-density lipoprotein (LDL) cholesterol) in male rats at 50 mg/kg; procedure, shortened: as §2
Rattus norvegicus [30] = assay: Hypolipidemic effects(liver weight) in male rats at 12.5 mg/kg; procedure, shortened: as §2
Rattus norvegicus [31] = assay: Hypolipidemic effects(plasma TG) in male rats at a dose of 50 mg/kg; procedure, shortened: as §1
Rattus norvegicus [32] = assay: Hypolipidemic effects (Low-density lipoprotein (LDL) cholesterol) in male rats at a dose of 50 mg/kg; Compound was screening orally at 50 mg/Kg; procedure, shortened: as §1
Rattus norvegicus [33] = assay: Hypolipidemic effects (high-density lipoprotein (HDL) cholesterol) in male rats at 12.5 mg/kg; procedure, shortened: as §2
Rattus norvegicus [34] = assay: Hypolipidemic effects(plasma cholesterol) in male rats at a dose of 50 mg/kg; procedure, shortened: as §1
Rattus norvegicus [35] = assay: Hypolipidemic effects (high-density lipoprotein (HDL) cholesterol) in male rats at a dose of 50 mg/kg; Compound was screening orally at 50 mg/Kg; procedure, shortened: as §1

| SMILES | Change (Rattus norvegicus [6]) | Change (Rattus norvegicus [7]) | Change (Rattus norvegicus [8]) | Change (Rattus norvegicus [10]) | Change (Rattus norvegicus [11]) | Change (Rattus norvegicus [12]) | Change (Rattus norvegicus [13]) | Change (Rattus norvegicus [14]) | Change (Rattus norvegicus [16]) | Change (Rattus norvegicus [17]) | Change (Rattus norvegicus [18]) | Change (Rattus norvegicus [20]) | Change (Rattus norvegicus [21]) | Change (Rattus norvegicus [22]) | Change (Rattus norvegicus [23]) | Change (Rattus norvegicus [24]) | Change (Rattus norvegicus [25]) | Change (Rattus norvegicus [26]) | also measured |
| --- | --- | --- | --- | --- | --- | --- | --- | --- | --- | --- | --- | --- | --- | --- | --- | --- | --- | --- | --- |
| COC(=O)C(C)(C)CCCOc1cccc(OC)c1OCCCC(C)(C)C(=O)OC |  |  |  |  |  |  |  |  |  |  |  |  |  |  |  |  |  |  | Change (Rattus norvegicus [1]): 0%; Change (Rattus norvegicus [2]): 0%; Change (Rattus norvegicus [3]): 0%; Change (Rattus norvegicus [4]): 0%; Change (Rattus norvegicus [5]): 0% |
| CC(C)(CCCOc1ccc(SCCCC(C)(C)C(=O)O)cc1)C(=O)O | 0% | 6% | 0% | -19% | 101% | 302% | 785% | -25% | 74% | 232% | -22% | 37% | -40% |  |  |  |  |  | Change (Rattus norvegicus [1]): 18%; Change (Rattus norvegicus [2]): -51%; Change (Rattus norvegicus [9]): -40%; Change (Rattus norvegicus [15]): 628%; Change (Rattus norvegicus [19]): -44% |
| COC(=O)C(C)(C)CCCOc1ccc(OCCCC(C)(C)C(=O)OC)c(C)c1 | 13% | 25% | 0% | -43% | 142% | 452% | 1009% | -54% | 102% | 269% | -41% | 0% | -65% | 743% | 38% | 62% | -71% | -37% |  |
| CC(C)(CCCCOc1ccc(OCCCCC(C)(C)C(=O)O)cc1)C(=O)O | 4% | 14% | -16% | -33% | 180% | 339% | 1722% | -40% | 81% | 227% | -35% | 0% | -50% |  | 36% | -20% |  | 0% | Change (Rattus norvegicus [27]): 1477%; Change (Rattus norvegicus [28]): 1477% |
| CC(C)(CCCOc1ccc(OCCCC(C)(C)C(=O)O)c(Cl)c1)C(=O)O | 8% | 18% | -28% | -65% | 242% | 493% | 1445% | -74% | 94% | 206% | -60% | -31% | -77% | 753% | 38% | 0% | -62% | -53% | Change (Rattus norvegicus [29]): -62%; Change (Rattus norvegicus [28]): 753% |
| CC(C)(CCCOc1ccc(OCCCC(C)(C)C(=O)O)c(-c2ccccc2)c1)C(=O)O | 13% | 22% | 32% | -53% | 945% | 1798% | 2432% | -78% | 518% | 741% | -52% | 82% | -72% | 1410% | 34% | 31% | -85% | -27% |  |
| Cc1ccc(C)c(OCCCC(C)(C)C(=O)O)c1 [GEMFIBROZIL] | 7% |  | 45% | 0% |  |  |  | -16% | 134% |  |  |  |  |  |  |  |  |  | Change (Rattus norvegicus [30]): 7% and 4%; Change (Rattus norvegicus [7]; 25 mg/kg): 10% and 8% and 9% and 11%; Change (Rattus norvegicus [23]; 50 mg/kg): 17% and 26% and 13%; Change (Rattus norvegicus [24]; 50 mg/kg): 57% and 69%; Change (Rattus norvegicus [31]): 233%; Change (Rattus norvegicus [11]; 12.5 mg/kg): 98% [middle of 5 runs]; Change (Rattus norvegicus [12]; 25 mg/kg): 214% [middle of 5 runs]; Change (Rattus norvegicus [13]; 50 mg/kg): 364% and 594% and 405%; Change (Rattus norvegicus [29]): -42%; Change (Rattus norvegicus [32]): -32%; Change (Rattus norvegicus [33]): 88% and 134% and 116% and 133%; Change (Rattus norvegicus [17]; 25 mg/kg): 215% and 257% and 171% and 236% and 246%; Change (Rattus norvegicus [28]; 50 mg/kg): 498% and 306%; Change (Rattus norvegicus [26]; 50 mg/kg): -26% and -29%; Change (Rattus norvegicus [34]): 0%; Change (Rattus norvegicus [20]; 25 mg/kg): 64% [middle of 5 runs]; Change (Rattus norvegicus [21]; 25 mg/kg): -22% [middle of 4 runs]; Change (Rattus norvegicus [35]): 339% |
